Source: ChEMBL document CHEMBL1121363, “DNA intercalating compounds as potential antitumor agents. 2. Preparation and properties of 7H-pyridocarbazole dimers” (1980)

Experiments:
Calf thymus DNA [1] = test: Dimer binding constant for DNA of calf thymus at pH 5.; assay type: nucleic-acid assay; details: Bos taurus
Outline: (§1)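 Fluorimetric competition: calf thymus DNA (B = 1.6 × 10⁻⁶ M base pairs) with ethidium dimer (6.4 × 10⁻⁷ M) equilibrated 24 h with varied dimer concentrations, 20 °C. Buffers: 0.2 M sodium acetate pH 5, or 0.1 M NaCl/0.1 M Tris-HCl pH 7.4. Ex 540/em 610 nm. Displacement curve fitted to McGhee–von Hippel equations using n set by ethidium bromide competition, giving Kap.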

Calf thymus DNA [2] = test: Dimer binding constant for DNA of calf thymus at pH 7.4; assay type: nucleic-acid assay; details: Bos taurus; outline: as §1
Calf thymus DNA [3] = test: Displacement of ethidium from DNA of calf thymus at pH 5; assay type: nucleic-acid assay; details: Bos taurus
Outline: (§2)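 Ethidium dimer (6.4 × 10⁻⁷ M) pre-bound to calf thymus DNA (1.6 × 10⁻⁶ M base pairs), 24 h equilibration with competing dimer, 20 °C, in 0.2 M sodium acetate pH 5 or 0.1 M NaCl/0.1 M Tris-HCl pH 7.4. Fluorescence ex 540, em 610 nm. rf50 = ratio of total dimer to DNA base pairs displacing 50% of bound ethidium dimer.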

Calf thymus DNA [4] = test: Displacement of ethidium from DNA of calf thymus at pH 7.4; assay type: nucleic-acid assay; details: Bos taurus; outline: as §2
Mus musculus [5] = test: Evaluated for the antitumor activity against L1210 Murine leukemia at optimum intraperitoneal dose 0.4 of the MTD
Mus musculus [6] = test: Evaluated for the antitumor activity against L1210 Murine leukemia at optimum intraperitoneal dose 0.5 of the MTD
Mus musculus [7] = test: Evaluated for the antitumor activity against L1210 Murine leukemia at optimum intraperitoneal dose 0.25 of the MTD
Mus musculus [8] = test: Evaluated for the antitumor activity against L1210 Murine leukemia at optimum intraperitoneal dose 0.8 of the MTD
Mus musculus [9] = test: Evaluated for the antitumor activity against L1210 Murine leukemia at optimum intraperitoneal dose 0.2 of the MTD

Row | K app (Calf thymus DNA [1]) | K app (Calf thymus DNA [2]) | rf50 (Calf thymus DNA [3]) | rf50 (Calf thymus DNA [4]) | SMILES | T/C (Mus musculus [5]) [%] | T/C (Mus musculus [6]) [%] | T/C (Mus musculus [7]) [%] | T/C (Mus musculus [8]) [%] | T/C (Mus musculus [9]) [%]
1 | 1e+09 | 4e+06 | 0.25 | 2.24 | COc1ccc2[nH]c3ccc4cc[n+](CCN5CCC(CCCC6CCN(CC[n+]7ccc8ccc9[nH]c%10ccc(OC)cc%10c9c8c7)CC6)CC5)cc4c3c2c1 | – | – | – | – | –
2 | 5e+08 | 1e+07 | 0.32 | 1.2 | Oc1ccc2[nH]c3ccc4cc[n+](CCN5CCC(C6CCN(CC[n+]7ccc8ccc9[nH]c%10ccc(O)cc%10c9c8c7)CC6)CC5)cc4c3c2c1.[Cl-].[Cl-] | 157 | – | – | – | –
3 | 2e+08 | 1e+06 | – | – | COc1ccc2[nH]c3c(C)c4cc[n+](CCN5CCC(C6CCN(CC[n+]7ccc8c(C)c9[nH]c%10ccc(OC)cc%10c9c(C)c8c7)CC6)CC5)cc4c(C)c3c2c1 | – | – | – | – | –
4 | 1e+08 | 1e+06 | – | – | Cc1c2cc[n+](CCN3CCC(C4CCN(CC[n+]5ccc6c(C)c7[nH]c8ccc(O)cc8c7c(C)c6c5)CC4)CC3)cc2c(C)c2c1[nH]c1ccc(O)cc12 | – | – | – | – | –
5 | 3e+06 | 3e+06 | 2.4 | 3 | COc1ccc2[nH]c3ccc4cc[n+](CCCCCCCCCC[n+]5ccc6ccc7[nH]c8ccc(OC)cc8c7c6c5)cc4c3c2c1.[Br-].[Br-] | – | 124 | – | – | –
6 | 1.8e+06 | 300000 | 9.5 | 20 | COc1ccc2c(c1)c1c3c[n+](CCN4CCCCC4)ccc3ccc1n2C | – | – | – | – | –
7 | 5e+08 | 6e+06 | 0.32 | 1.2 | COc1ccc2c(c1)c1c3cc[n+](CCN4CCC(C5CCN(CC[n+]6ccc7c(ccc8c7c7cc(OC)ccc7n8C)c6)CC5)CC4)cc3ccc1n2C | – | – | – | – | –
8 | 1e+08 | 8e+06 | 0.8 | 8.4 | COc1ccc2[nH]c3ccc4cc[n+](CCN(C)CCCCCN(C)CC[n+]5ccc6ccc7[nH]c8ccc(OC)cc8c7c6c5)cc4c3c2c1 | – | – | – | – | –
9 | 5e+08 | 1e+07 | 0.32 | 0.96 | COc1ccc2[nH]c3ccc4cc[n+](CCN5CCC(C6CCN(CC[n+]7ccc8ccc9[nH]c%10ccc(OC)cc%10c9c8c7)CC6)CC5)cc4c3c2c1.[Cl-].[Cl-] [DITERCALINIUM CHLORIDE] | – | – | 216 | – | –
10 | 3e+08 | 5e+06 | 0.4 | 1.4 | [Cl-].[Cl-].c1ccc2c(c1)[nH]c1ccc3cc[n+](CCN4CCC(C5CCN(CC[n+]6ccc7ccc8[nH]c9ccccc9c8c7c6)CC5)CC4)cc3c12 | – | 121 | – | – | –
11 | 1e+09 | 2e+07 | 0.24 | 0.72 | COc1ccc2[nH]c3ccc4cc[n+](CC(O)CN5CCC(C6CCN(CC(O)C[n+]7ccc8ccc9[nH]c%10ccc(OC)cc%10c9c8c7)CC6)CC5)cc4c3c2c1 (stereo not drawn) | – | – | – | – | –
12 | 3e+08 | 2e+07 | 0.4 | 0.72 | COc1ccc2c(c1)c1c3c[n+](CCN4CCC(C5CCN(CC[n+]6ccc7ccc8c(c7c6)c6cc(OC)ccc6n8C)CC5)CC4)ccc3ccc1n2C.[Cl-].[Cl-] | – | – | – | 155 | –
13 | 2e+08 | 500000 | 0.5 | 13 | Oc1ccc2[nH]c3ccc4c[n+](CCN5CCC(C6CCN(CC[n+]7ccc8c(ccc9[nH]c%10ccc(O)cc%10c98)c7)CC6)CC5)ccc4c3c2c1 | – | – | – | – | –
14 | 5e+08 | 3e+06 | 0.32 | 3.4 | COc1ccc2[nH]c3ccc4c[n+](CCN5CCC(C6CCN(CC[n+]7ccc8c(ccc9[nH]c%10ccc(OC)cc%10c98)c7)CC6)CC5)ccc4c3c2c1.[Cl-].[Cl-] | – | – | – | – | 130
